High-throughput results: PubChem, several laboratories
Hits are enriched below; roughly 9.5% of the tested compounds scored in any of these assays.
D1 mod – D1 dopamine receptor (human) allosteric modulation; P21728; HEK293 D1, CRE-luciferase, dopamine EC30 potentiation; actives deviate in either direction; B-score at 10 µM; 58,000 compounds, 5.9% hits; AID 641;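 active means luminescence count or its row- and column-corrected plate score outside the 99.7% band of the plate's sample wells, on either side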
Jurkat tox 60K – cytotoxic compounds reducing Jurkat cell viability. Jurkat E6.1 viability, ATP luminescence, 48 h. inhibition, % at 4 µM. 56,000 compounds, 1.2% hits;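 active means inhibition above the mean inhibition of all tested compounds plus 3 SD, cut at about 28% in these data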
Htt clearance – mutant huntingtin protein clearance | HeLa Exon1htt(103Q)mCFP, aggregate imaging; zero = plate's median compound well | inhibition, % at 1.5 µM | 47,000 compounds, 0.42% hits;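 active means inhibition of aggregate fluorescence above about 70%, also judged a hit by eye on the cell image, limit read from the data, passing the limit was not always enough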;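 further: cells exposed to compound for three days before fixation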
HEK293 NFkB inh – lowers PMA/ionomycin-induced NF-kB signal in HEK293 cells | HEK-293 NF-kB luciferase reporter, luminescence | inhibition, % at 3 µM | 62,000 compounds, 0.21% hits | AID 465;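 active means inhibition above the mean of all tested compounds plus 3 SD, cut at about 40% in these data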;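 further: 0% = stimulated DMSO wells and 100% = 10 µM reference inhibitor 5653914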
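Timing: 1 h pretreatment, 16 h stimulation, 37 °C; system: HEK-293 cells with stable firefly luciferase reporter driven by four HIV NF-kB elements; doses: 3 µM once, 0.30% DMSO; measured by: luciferase luminescence; control set: DMSO and 10 µM reference inhibitor; repeats: single test; reagent: PMA plus ionomycin mix as NF-kB-activating stimulus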
M1 antagonist – blocks the rat M1 muscarinic receptor response to acetylcholine | 64,000 compounds, 3.4% hits | AID 628 | CHO-M1 cells, Fluo-4 calcium, ACh EC80 antagonist mode; hits give low values | B-score at 10 µM | P08482;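 active means calcium fluorescence response, raw or row-and-column corrected B-score, differing from the plate sample mean either way at a set confidence level, mostly lower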
Target sequence (P08482 whole entry, looked up): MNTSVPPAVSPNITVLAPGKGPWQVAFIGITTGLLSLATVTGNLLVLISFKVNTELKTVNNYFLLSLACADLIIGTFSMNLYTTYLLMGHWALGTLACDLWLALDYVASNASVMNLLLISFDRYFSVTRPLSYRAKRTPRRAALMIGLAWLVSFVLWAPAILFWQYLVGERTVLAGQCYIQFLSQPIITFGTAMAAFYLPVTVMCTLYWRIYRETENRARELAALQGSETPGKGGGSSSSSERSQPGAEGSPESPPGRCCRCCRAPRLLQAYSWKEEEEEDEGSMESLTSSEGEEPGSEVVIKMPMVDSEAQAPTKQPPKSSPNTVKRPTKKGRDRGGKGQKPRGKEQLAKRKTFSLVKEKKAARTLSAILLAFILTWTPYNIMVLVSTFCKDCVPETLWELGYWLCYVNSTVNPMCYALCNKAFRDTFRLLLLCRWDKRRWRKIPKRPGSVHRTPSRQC
M1 ag – activates the M1 muscarinic receptor; CHO-M1 cells, Fluo-4 calcium fluorescence, agonist mode; hits give high values; B-score at 10 µM; 64,000 compounds, 3% hits; AID 626;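 active means fluorescence rise, raw or as B-score row- and column-corrected plate score, outside the 99.7% band of its plate's samples, either direction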
D1 PAM confirm – confirmation of human D1 dopamine receptor allosteric modulators; AID 642; luminescence at 10 µM; 2,200 compounds, 88% hits; shares compounds with D1 mod; HEK293 D1 CRE-luciferase, dopamine EC30 potentiation; hits give high values;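 active means luminescence in either of two replicates above the same-plate mean plus 3 SD of the low-dose dopamine control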
D1 ag no DA – secondary test of D1 modulators: activity without dopamine | shares compounds with D1 mod | HEK293 D1 CRE-luciferase, luminescence, no dopamine; hits give high values | luminescence at 10 µM | 1,900 compounds, 0.8% hits; in the data active means luminescence above about 3900
Isoprot counter – alters isoproterenol CRE-luciferase response in HEK293 cells; shares compounds with D1 mod; 2,200 compounds, 63% hits; HEK293 D1 CRE-luciferase, isoproterenol EC30 counter-screen; hits give high values; luminescence at 10 µM;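 active means luminescence in either replicate above plate mean of wells with a partly effective reference agonist dose plus 3 SD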;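 further: isoproterenol raises cAMP through native beta-adrenoceptor Gs so signal bypasses D1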
* = called active by the depositor; u = inconclusive; x = not tested or not shown.

SMILES	D1 mod	Jurkat tox 60K	Htt clearance	HEK293 NFkB inh	M1 antagonist	M1 ag	D1 PAM confirm	D1 ag no DA	Isoprot counter
CCn1c(=NC(=O)c2ccc(N3C(=O)CCC3=O)cc2)sc2c(OC)ccc(OC)c21	9.9*	-1	x	10	0.36	-0.074	22036*	1820	6756*
COc1ccc(-c2nc(C#N)c(NCC3CCCO3)o2)cc1OC (stereo unspecified)	3.8*	-5	x	-2	0.024	0.5	8472*	1680	3300*
COc1ccc(N2CCN(Cc3nc4c(c(=O)n(C)c(=O)n4C)n3CCc3ccccc3)CC2)cc1	3.5*	-4	x	1	-0.35	-0.052	7060	1804	4156*
O=C(OCC#CCSc1nnc(-c2ccc(Br)cc2)o1)c1ccco1	4.8*	0	24	-3	-1.3	-0.039	7080*	1620	2468
CCOC(=O)C1CCN(CC(=O)Nc2c(C(=O)OC)[nH]c3ccccc23)CC1	-0.66	10	-46	1	-0.64	-0.16	x	x	x
COc1ccc(-c2nnc(SCc3ccccc3F)o2)cc1OC	12*	7	x	3	-0.82	0.17	22288*	1720	4708*
Cc1noc(C)c1CN1C(=O)NC(Cc2ccccc2)(Cc2ccccc2)C1=O	x	3	u	16	x	x	x	x	x
CCC(=O)Nc1sc2c(c1C#N)CC(C)(C)NC2(C)C	6.4*	x	x	25	0.85	0.23	7612	1848	2296
Nc1nnnn1/N=C/C=C/c1ccccc1	0.23	-3	x	7	0.72	-0.041	x	x	x
Cc1ccc(C)n1-c1sc2c(c1C#N)CCCC2	x	x	8	x	x	x	x	x	x
CCC(c1nnc(SCC(=O)Nc2nnc(-c3ccccc3)o2)o1)N(C)C (stereo unspecified)	x	-3	x	7	-0.091	2.3	x	x	x
CC(C)CCn1c(N2CCN(c3cccc(Cl)c3)CC2)nc2c1c(=O)[nH]c(=O)n2C	15*	8	x	30	x	x	18092*	1700	6356*
CCCOC(=O)NC(CC)COC(=O)Nc1cccc(C)c1C (stereo unspecified)	8.2*	5	x	-1	0.078	-0.28	6072	1720	2308
COc1ccc2c(c1OC)C(=O)N(c1cccc(C)c1)C2=O	4.6*	9	x	15	0.83	-0.15	10596*	1716	4244*
O=C(CCCc1nc2ccccc2s1)N1CCN(S(=O)(=O)c2cccs2)CC1	4.2*	10	x	24	-0.67	-0.67	8136*	1520	2184
O=C(Cc1ccccc1)Nc1ccccc1CO	-0.054	4	x	5	0.69	0.19	x	x	x
CC(C)OC(=O)CSc1nnc(-c2cnccn2)n1-c1ccc(Cl)cc1	3.4*	2	32	21	0.3	-0.66	11484*	1664	3136
CC1(C)SC(=S)N(/N=C/c2ccccc2)C1N(O)C(=O)Nc1ccc([N+](=O)[O-])cc1 (stereo unspecified)	x	x	53	x	x	x	x	x	x
CC(C)(C)OC(=O)NCCc1nnc(SCC(=O)c2ccc(Cl)cc2)o1	-1.6	8	x	5	-0.47	0.0027	x	x	x
O=C(c1cccn2c(=O)c3cc(Cl)ccc3nc12)N1CCN(Cc2ccc3c(c2)OCO3)CC1	3*	x	x	16	-0.0029	2.4	6868*	1600	2704
O=C(c1ccc(CS(=O)(=O)c2ccccc2)o1)N1CCN(c2ncccn2)CC1	0.75	3	11	19	0.095	-1.8	x	x	x
N#C/C(=C\c1cccc(Cl)c1)c1n[nH]c(Cn2cncn2)n1	x	x	45	x	x	x	x	x	x
O=C(c1ccco1)N1CCN(S(=O)(=O)c2ccc3c(c2)CCN3C(=O)C2CCC2)CC1	2.6*	15	-26	4	-0.56	1.2	11588*	1732	4928*
CCC1CC(CSc2ncn[nH]2)OC1=O (stereo unspecified)	x	x	0	x	x	x	x	x	x
Clc1cccc(Cl)c1-c1nnc2ccc(N3CCOCC3)nn12	1.4	0	-61	17	0.12	0.49	x	x	x
SMILES	D1 mod	Jurkat tox 60K	Htt clearance	HEK293 NFkB inh	M1 antagonist	M1 ag	D1 PAM confirm	D1 ag no DA	Isoprot counter
CCOc1ccc(C2C(C(=O)OC)=C(C)N=C3SCCC(=O)N32)cc1OCC (stereo unspecified)	x	4	x	-15	-0.24	0.0089	x	x	x
CCCc1nc2ccccc2c2nc(N)nn12	27*	2	x	11	-0.052	-0.3	19312*	1684	6464*
CC1(C)OC(=O)C(=CNc2ccccc2F)C(=O)O1	5.7*	-3	-22	0	0.17	-0.24	9180*	1436	3276*
CC(C)Nc1nc(SCC(=O)Nc2ccccc2)nc(N2CCOCC2)n1	14*	1	x	17	0.66	-1.5	20560*	1624	5156*
COC(=O)c1ccc(OCC(O)CN2C(=O)NC(C)(C)C2=O)cc1 (stereo unspecified)	5.8*	-6	-5	9	-0.29	0.24	6500*	x	2252
Cc1cc(N2C(=O)CC(N3CCN(C(c4ccccc4)c4ccccc4)CC3)C2=O)no1 (stereo unspecified)	-0.12	-8	4	0	-0.8	-0.65	x	x	x
CSc1nnc(-c2ccco2)c(-c2ccco2)n1	4.2*	0	x	10	0.85	1	10584*	x	3436*
O=C1CCCc2nn(-c3ccccc3)c(-c3ccncc3)c21	-0.026	-2	8	2	-1.4	0.14	x	x	x
CC(C)OC(=O)C(C#N)c1nc2ccccc2nc1N1CCCC1 (stereo unspecified)	10*	x	x	x	-0.33	2.3	20752*	1680	3776*
COc1nc(C)ccc1-c1noc(-c2ccncc2)n1	6.7*	-1	-27	-15	-0.099	2	7856*	1580	3348
Cn1c(=O)cc(OCC(=O)NCCCN2CCN(c3ccccc3F)CC2)c2ccccc21	0.56	2	x	1	-0.013	0.0075	x	x	x
CC(C)n1c(SCC(=O)N2c3ccccc3Sc3ccccc32)nc2c1c(=O)n(C)c(=O)n2C	5.2*	0	54	-10	0.5	0.093	12564*	x	3012*
Cc1cc(C(=O)Nc2ccc(S(=O)(=O)Nc3nccs3)cc2)c(C)o1	8.4*	5	-44	14	-0.14	0.63	16172*	1476	3752*
COc1ccc(C(=O)Nc2ccc(S(=O)(=O)N3CCCCC3)cc2)cc1OC	0.29	-1	-63	8	0.062	-1	x	x	x
CCOC(=O)c1c(C)[nH]c(C(=O)OCC(=O)Nc2cc(C)ccc2OC)c1C	0.76	5	x	17	0.58	-0.46	x	x	x
C=C(C)CC1Nc2ccccc2NC1CC(=C)C (stereo unspecified)	0.44	-2	-58	1	-1.6	-0.55	x	x	x
CCOC(=O)C1C(=O)OC(C)(C)C1C(C)C(=O)c1ccccc1 (stereo unspecified)	x	x	-45	x	x	x	x	x	x
